Results on 3 compounds are retold here after ChEMBL document CHEMBL4190305, “Dioxomorpholines and Derivatives from a Marine-Facultative Aspergillus Species” (J Nat Prod, 2017).

The species named for assay [1] is Homo sapiens. In words: Cytotoxicity against human A549/DXR cells assessed as reduction in cell viability after 72 hrs by CellTiter 96 AQueous one solution cell proliferation assay. In kind it is functional, cell-based. The method in brief:
(§1)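 Cells seeded at 3000–4000 per well and grown 20 h, then medium replaced by 10% fetal bovine serum medium with test compound for 72 h. Viability read by MTS-type (CellTiter 96 AQueous One) absorbance at 490 nm, relative to untreated control cells; triplicate wells per condition.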

The subject of assay [2] is MDA-MB-231. In words: Cytotoxicity against human MDA-MB-231 cells harboring p53 R280K mutant assessed as reduction in cell viability after 72 hrs by CellTiter 96 AQueous one solution cell proliferation assay. Type of assay: cell-based. The settings on record: MDA-MB-231, 72 h. The method in brief:
as §1

Assay [3] has as its system HCT-116. Description: Cytotoxicity against p53 null human HCT116 cells assessed as reduction in cell viability after 72 hrs by CellTiter 96 AQueous one solution cell proliferation assay. Type of assay: cell-based. The note with it: HCT-116, 72 h. The method in brief: as §1
In assay [4] the test system is HCT-116. Description: Cytotoxicity against human HCT116 cells harboring wild type p53 assessed as reduction in cell viability after 72 hrs by CellTiter 96 AQueous one solution cell proliferation assay. In kind it is cell-based. The settings on record: HCT-116, 72 h. The method in brief: as §1
Assay [5] deals with A549. Description: Cytotoxicity against human A549 cells assessed as reduction in cell viability after 72 hrs by CellTiter 96 AQueous one solution cell proliferation assay. In kind it is cell-based. The settings on record: A549, 72 h. The method in brief:
as §1

Assay [6] deals with U2OS. Description: Cytotoxicity against human U2OS cells assessed as reduction in cell viability after 72 hrs by CellTiter 96 AQueous one solution cell proliferation assay. Type of assay: cell-based. Summed up:
as §1

Assay [7] deals with A549. In words: Inhibition of calcein-AM efflux in human A549 cells at 10 uM after 1 hr by fluorescence assay. In kind it is functional, cell-based. The method in brief: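 Vybrant multidrug resistance kit: 500 000 cells/well cultured overnight, triplicate cultures pretreated 1 h with compound (verapamil 50 μg/mL, cyclosporine A 25 μg/mL as positive controls), then 0.25 μM calcein-AM for 30 min. Cells washed twice in cold medium; intracellular calcein fluorescence read at ex 494/em 517 nm, expressed as percent calcein retention.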

The subject of assay [8] is A549. Description: Potentiation of doxorubicin-induced cytotoxicity against human A549 cells assessed as decrease in cell viability at 10 uM after 72 hrs by CellTiter 96 AQueous one solution cell proliferation assay. Type of assay: functional, cell-based. Summed up:
(§2)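 Seeded 3000–4000 cells/well, 20 h growth, then a range of doxorubicin concentrations alone or combined with 10 μM compound in 10% FBS medium for 72 h (DMSO vehicle). Viability by CellTiter 96 AQueous One at 490 nm versus untreated cells; triplicate wells, mean ± SEM of three independent experiments.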

Assay [9] deals with U2OS. Description: Potentiation of doxorubicin-induced cytotoxicity against human U2OS cells assessed as decrease in cell viability at 10 uM after 72 hrs by CellTiter 96 AQueous one solution cell proliferation assay. Type of assay: functional, cell-based. The method in brief: as §2
The subject of assay [10] is MDA-MB-231. In words: Potentiation of doxorubicin-induced cytotoxicity against p53 CRISPR-Cas9 knockout human MDA-MB-231 cells assessed as decrease in cell viability at 10 uM after 72 hrs by CellTiter 96 AQueous one solution cell proliferation assay. Type of assay: functional, cell-based. Summed up: as §2
The next assay has as its system SAOS-2. Description: Potentiation of doxorubicin-induced cytotoxicity against p53 null human Saos2 cells assessed as decrease in cell viability at 10 uM after 72 hrs by CellTiter 96 AQueous one solution cell proliferation assay. Type of assay: functional, cell-based. The method in brief:
as §2

The species named for assay [11] is Homo sapiens. In words: Inhibition of Pgp in human A549/DXR cells assessed as reduction in calcein-AM efflux after 1 hr by fluorescence assay.

The structures appear in SMILES notation. Activity calls are given as the source filed them. The rule behind the calls is not given here.

What is called IC50 is the concentration needed to halve the response being measured. Consider `C=CC(C)(C)[C@]12Nc3c(O)cccc3[C@@]1(O)C[C@H]1C(=O)O[C@@H](Cc3ccccc3)C(=O)N12`, for which the Activity result in the assay filed under Homo sapiens [1] was “Dose-dependent effect”. Besides, the concentration for half-maximal inhibition (IC50) with MDA-MB-231 [2], with HCT-116 [3], in the assay on HCT-116 [4], in the assay with A549 [5] and with U2OS [6] was above 50 µM in each case. In addition, the inhibition entry in the assay on A549 [7] is “Active”. In addition, the result in the assay on A549 [8], in the assay with U2OS [9], in the assay with MDA-MB-231 [10] and in the assay on SAOS-2 was Active. Moreover, in the assay listed under Homo sapiens [11], the inhibition entry is “Dose-dependent effect”.
Take `C=CC(C)(C)c1[nH]c2ccccc2c1C[C@H](NC(=O)[C@@H](O)Cc1ccccc1)C(=O)O`: the Activity result in the assay filed under Homo sapiens [1] was “Dose-dependent effect”. Further, the IC50 with MDA-MB-231 [2], in the assay on HCT-116 [3], with HCT-116 [4], with A549 [5] and in the assay on U2OS [6] was above 50 µM in each case. Further, in the assay on A549 [7], the inhibition entry was “Active”. In addition, the result with A549 [8], with U2OS [9], with MDA-MB-231 [10] and with SAOS-2 was Active. In addition, the inhibition entry in the assay filed under Homo sapiens [11] is “Dose-dependent effect”.
Regarding `C=CC(C)(C)[C@]1(C[C@H](NC(=O)[C@@H](O)Cc2ccccc2)C(=O)O)C(=O)Nc2c(O)cccc21`, the Activity result in the assay filed under Homo sapiens [1] was “Dose-dependent effect”. The 50% inhibitory concentration (IC50) in the assay with MDA-MB-231 [2], in the assay with HCT-116 [3], in the assay with HCT-116 [4], with A549 [5] and in the assay on U2OS [6] was above 50 µM throughout. For the same compound, in the assay on A549 [7], the inhibition entry is “Active”. For the same compound, the outcome in the assay on A549 [8], in the assay with U2OS [9], in the assay on MDA-MB-231 [10] and in the assay with SAOS-2 was Active. In the assay filed under Homo sapiens [11], the inhibition entry is “Dose-dependent effect”.
